By EC50 is commonly meant the midpoint of the concentration-response curve. Broadly, the Ki is a measure of affinity in units of concentration, obtained from inhibition or displacement.

Active and inactive are the calls of the source. The calls are words filed in the database; no cut-off is given here. Some results are limits rather than exact numbers.

The first series concerns the target T1, Peroxisome proliferator-activated receptor alpha (Homo sapiens) (UniProt Q07869).
T1 sequence (whole entry): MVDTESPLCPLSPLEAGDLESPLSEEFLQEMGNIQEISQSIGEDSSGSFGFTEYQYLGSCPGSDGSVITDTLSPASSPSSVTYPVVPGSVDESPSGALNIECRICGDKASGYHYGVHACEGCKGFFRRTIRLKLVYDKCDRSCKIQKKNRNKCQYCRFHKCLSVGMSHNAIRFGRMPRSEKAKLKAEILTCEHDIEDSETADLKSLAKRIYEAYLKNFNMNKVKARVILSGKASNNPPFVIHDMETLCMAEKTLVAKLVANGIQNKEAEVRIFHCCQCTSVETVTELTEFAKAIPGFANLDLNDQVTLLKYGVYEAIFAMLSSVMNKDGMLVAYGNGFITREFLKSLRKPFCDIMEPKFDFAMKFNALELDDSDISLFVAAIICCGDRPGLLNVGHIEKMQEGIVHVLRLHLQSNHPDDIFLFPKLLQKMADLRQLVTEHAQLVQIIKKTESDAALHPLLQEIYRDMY
The series can be described thus: Displacement of [3H]-agonist from human PPARalpha expressed in baculovirus infecetd Sf9 cells system up to 30 uM after 10 hrs in presence of DR2 by scintillation proximity assay.
Conditions: not given
The essentials: (§1)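 PPAR alpha, delta and gamma binding and functional activity were each tested at concentrations up to 30 µM.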
In general terms: Loss of bound radioactivity is the signal in a displacement assay; it reports binding, not function.
As to `CC#C[C@@H](CC(=O)O)c1ccc(OCc2ccc3nc(-c4ccc(OCCOC)cc4)nn3c2)cc1`, the result was inactive.
For `CC#C[C@@H](CC(=O)O)c1ccc(OCc2ccc3nc(-c4ccc(OCCC(C)(C)O)cc4)nn3c2)cc1`, the outcome was inactive.

The next series has as its target T2, Peroxisome proliferator-activated receptor delta (Homo sapiens) (UniProt Q03181).
T2 sequence (whole entry): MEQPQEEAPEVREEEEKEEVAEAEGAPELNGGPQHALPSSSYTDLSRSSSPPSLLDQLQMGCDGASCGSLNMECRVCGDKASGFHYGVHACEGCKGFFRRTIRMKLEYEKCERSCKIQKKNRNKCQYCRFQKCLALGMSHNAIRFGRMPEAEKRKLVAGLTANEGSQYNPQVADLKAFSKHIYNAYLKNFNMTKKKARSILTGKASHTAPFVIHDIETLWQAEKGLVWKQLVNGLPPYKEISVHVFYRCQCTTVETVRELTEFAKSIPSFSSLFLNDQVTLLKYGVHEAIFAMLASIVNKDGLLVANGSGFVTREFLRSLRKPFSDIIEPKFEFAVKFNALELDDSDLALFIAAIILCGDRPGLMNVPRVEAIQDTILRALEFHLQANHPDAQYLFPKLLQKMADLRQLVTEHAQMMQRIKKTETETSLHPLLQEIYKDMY
Briefly: Agonist activity at GAL4-fused human PPARdelta expressed in African green monkey CV1 cells up to 30 uM after 24 hrs by luciferase reporter gene assay. In kind it is cell-based.
Conditions: not given
The gist of the method: as §1
(Reporter assays use an easily measured gene product as a stand-in for the process of interest.)
For the compound `CC#C[C@@H](CC(=O)O)c1ccc(OCc2ccc3nc(-c4ccc(OCCOC)cc4)nn3c2)cc1`, the outcome was inactive.
The same measure, in the same setting: next, `CC#C[C@@H](CC(=O)O)c1ccc(OCc2ccc3nc(-c4ccc(OCCC(C)(C)O)cc4)nn3c2)cc1`: “inactive”.

In a further series the target is Free fatty acid receptor 1 (Rattus norvegicus, UniProt Q8K3T4). Briefly: Agonist activity at rat PK-tagged GPR40 expressed in human U2OS cells assessed as EA-tagged beta-arrestin recruitment after 90 mins in presence of 1 % heat inactivated FBS by beta-galactosidase reporter gene assay. Format: cell-based.
Free fatty acid receptor 1 (Rattus norvegicus, UniProt Q8K3T4), sequence (Q8K3T4 whole entry): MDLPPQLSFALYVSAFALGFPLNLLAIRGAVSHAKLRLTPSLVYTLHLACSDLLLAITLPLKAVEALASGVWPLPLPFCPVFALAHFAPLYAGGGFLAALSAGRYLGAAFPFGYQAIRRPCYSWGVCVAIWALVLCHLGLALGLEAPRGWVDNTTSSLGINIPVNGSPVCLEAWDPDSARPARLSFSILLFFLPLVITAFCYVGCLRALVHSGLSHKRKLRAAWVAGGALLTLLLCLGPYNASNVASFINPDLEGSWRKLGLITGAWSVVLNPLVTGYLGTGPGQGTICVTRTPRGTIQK
Conditions: not given
The essentials: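 β-Arrestin recruitment used rat GPR40 in the presence of 1% FBS. EC50 and % maximal stimulation are reported with SEM and n.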
On the technique in general: Arrestin recruitment assays detect the binding of arrestin to an activated receptor.
On to `CC#C[C@@H](CC(=O)O)c1ccc(OCc2ccc3nc(-c4ccc(OCCOC)cc4)nn3c2)cc1`, for which the concentration for a half-maximal effect (EC50) was found to be 562 nM.
For `CC#C[C@@H](CC(=O)O)c1ccc(OCc2ccc3nc(-c4ccc(OCCC(C)(C)O)cc4)nn3c2)cc1`, the EC50 is 68 nM.

The next series deals with T3, Free fatty acid receptor 1 (Homo sapiens, UniProt O14842). Briefly: Agonist activity at human GPR40 receptor expressed in HEK293 cells assessed as increase in intracellular calcium flux after 2.5 hrs measured over 3 mins by calcium 4 dye-based FLIPR assay. Format: functional, cell-based.
T3 sequence (O14842 whole entry): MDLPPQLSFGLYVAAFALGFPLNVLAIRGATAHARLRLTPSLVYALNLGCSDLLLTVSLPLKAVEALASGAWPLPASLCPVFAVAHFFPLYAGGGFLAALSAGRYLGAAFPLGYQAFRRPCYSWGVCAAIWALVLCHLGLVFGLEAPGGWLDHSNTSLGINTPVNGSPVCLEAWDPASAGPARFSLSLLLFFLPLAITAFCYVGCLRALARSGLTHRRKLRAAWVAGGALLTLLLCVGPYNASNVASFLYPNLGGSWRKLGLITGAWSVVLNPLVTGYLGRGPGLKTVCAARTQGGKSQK
Conditions: not given
The essentials:
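Calcium flux was read by FLIPR in cells carrying recombinant human GPR40. Percent stimulation is relative to the response to 100 µM linoleic acid. EC50 is reported with SEM and n.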
For `CC#C[C@@H](CC(=O)O)c1ccc(OCc2ccc3nc(-c4ccc(OCCOC)cc4)nn3c2)cc1`, the 50% effective concentration (EC50) was 16 nM.
The same measure, in the same setting: the figure for `CC#C[C@@H](CC(=O)O)c1ccc(OCc2ccc3nc(-c4ccc(OCCC(C)(C)O)cc4)nn3c2)cc1` is 72 nM.

Another series concerns 3T3-L1. Briefly: Induction of adipogenesis in mouse 3T3L1 cells. In kind it is functional, cell-based.
Conditions: not given
The essentials:
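Adipogenesis was assessed in 3T3-L1 cells.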
On to `CC#C[C@@H](CC(=O)O)c1ccc(OCc2ccc3nc(-c4ccc(OCCOC)cc4)nn3c2)cc1`, for which the outcome was inactive.
Still for that read-out and setting: next, `CC#C[C@@H](CC(=O)O)c1ccc(OCc2ccc3nc(-c4ccc(OCCC(C)(C)O)cc4)nn3c2)cc1`: “inactive”.

The target of another series is T2, Peroxisome proliferator-activated receptor delta (Homo sapiens). Briefly: Displacement of [3H]-agonist from human PPARdelta expressed in baculovirus infecetd Sf9 cells system up to 30 uM after 10 hrs in presence of DR2 by scintillation proximity assay.
Conditions: not given
The essentials:
as §1
As for `CC#C[C@@H](CC(=O)O)c1ccc(OCc2ccc3nc(-c4ccc(OCCOC)cc4)nn3c2)cc1`, the result was inactive.
Same read-out and setting: next, `CC#C[C@@H](CC(=O)O)c1ccc(OCc2ccc3nc(-c4ccc(OCCC(C)(C)O)cc4)nn3c2)cc1`: “inactive”.

Another series concerns the target T3, Free fatty acid receptor 1. Briefly: Competitive displacement of [3H]-TAK-875 from full length human recombinant GPR40 expressed in HEK293 cell membranes after 2 hrs by scintillation counting.
Conditions: not given
The gist of the method: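 Binding was measured as competitive inhibition of [3H]-TAK875 (fasiglifam) binding to membranes from cells overexpressing recombinant human GPR40. Ki is reported with SEM and n.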
With `CC#C[C@@H](CC(=O)O)c1ccc(OCc2ccc3nc(-c4ccc(OCCOC)cc4)nn3c2)cc1`, the Ki came to 102 nM.
`CC#C[C@@H](CC(=O)O)c1ccc(OCc2ccc3nc(-c4ccc(OCCC(C)(C)O)cc4)nn3c2)cc1`: the Ki came out at 37 nM.

Tested on in another series: not listed separately
The series can be described thus: Protein binding in plasma (unknown origin) by equilibrium dialysis assay. Format: ADME, cell-free. The note with it: read-out: PPB.
With `CC#C[C@@H](CC(=O)O)c1ccc(OCc2ccc3nc(-c4ccc(OCCOC)cc4)nn3c2)cc1`, the fraction unbound was less than 0.01.
Still for that read-out and setting: the figure for `CC#C[C@@H](CC(=O)O)c1ccc(OCc2ccc3nc(-c4ccc(OCCC(C)(C)O)cc4)nn3c2)cc1` is less than 0.01.

In the next series the target is T3, Free fatty acid receptor 1. Briefly: Agonist activity at human PK-tagged GPR40 expressed in HEK293 cells assessed as EA-tagged beta-arrestin recruitment after 90 mins in presence of 1 % heat inactivated FBS by beta-galactosidase reporter gene assay. In kind it is cell-based.
Conditions: not given
For `CC#C[C@@H](CC(=O)O)c1ccc(OCc2ccc3nc(-c4ccc(OCCOC)cc4)nn3c2)cc1`, the concentration giving a half-maximal response (EC50) worked out at 681 nM.
On the same count and under the same terms, next, `CC#C[C@@H](CC(=O)O)c1ccc(OCc2ccc3nc(-c4ccc(OCCC(C)(C)O)cc4)nn3c2)cc1`: 301 nM.

A further series has as its target T1, Peroxisome proliferator-activated receptor alpha (Homo sapiens). The series can be described thus: Agonist activity at GAL4-fused human PPARalpha expressed in African green monkey CV1 cells up to 30 uM after 24 hrs by luciferase reporter gene assay. Format: cell-based.
Conditions: not given
The essentials:
as §1
As for `CC#C[C@@H](CC(=O)O)c1ccc(OCc2ccc3nc(-c4ccc(OCCOC)cc4)nn3c2)cc1`, the outcome was inactive.
Same read-out and setting: the entry for `CC#C[C@@H](CC(=O)O)c1ccc(OCc2ccc3nc(-c4ccc(OCCC(C)(C)O)cc4)nn3c2)cc1` is “inactive”.

In another series the target is Free fatty acid receptor 1 (Rattus norvegicus) (UniProt Q8K3T4). Briefly: Agonist activity at rat PK-tagged GPR40 expressed in human U2OS cells assessed as EA-tagged beta-arrestin recruitment after 90 mins in presence of 1 % heat inactivated FBS by beta-galactosidase reporter gene assay relative to untreated control. Format: cell-based.
Free fatty acid receptor 1 (Rattus norvegicus), sequence (Q8K3T4 whole entry): as the sequence (Q8K3T4 whole entry) above
Conditions: not given
Regarding `CC#C[C@@H](CC(=O)O)c1ccc(OCc2ccc3nc(-c4ccc(OCCOC)cc4)nn3c2)cc1`, the %max is 133%.
Same read-out and setting: next, `CC#C[C@@H](CC(=O)O)c1ccc(OCc2ccc3nc(-c4ccc(OCCC(C)(C)O)cc4)nn3c2)cc1`: 121%.

A further series concerns the target T4, Peroxisome proliferator-activated receptor gamma (Homo sapiens) (UniProt P37231).
T4 sequence (whole entry): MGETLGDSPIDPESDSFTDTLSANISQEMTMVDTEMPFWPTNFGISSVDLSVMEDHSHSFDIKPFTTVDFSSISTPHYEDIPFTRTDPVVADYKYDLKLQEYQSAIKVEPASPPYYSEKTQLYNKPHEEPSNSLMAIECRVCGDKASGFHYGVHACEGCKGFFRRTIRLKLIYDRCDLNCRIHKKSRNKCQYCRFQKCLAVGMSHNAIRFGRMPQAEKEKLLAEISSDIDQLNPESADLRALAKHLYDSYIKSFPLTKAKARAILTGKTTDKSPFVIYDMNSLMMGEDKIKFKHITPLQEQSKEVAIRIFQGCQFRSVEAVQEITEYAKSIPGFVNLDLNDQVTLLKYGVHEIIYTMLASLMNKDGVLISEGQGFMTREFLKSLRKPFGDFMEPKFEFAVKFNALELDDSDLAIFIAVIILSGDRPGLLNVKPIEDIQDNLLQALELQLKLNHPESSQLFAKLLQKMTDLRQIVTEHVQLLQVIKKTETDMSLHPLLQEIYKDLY
The series can be described thus: Agonist activity at […] human PPARgamma expressed in African green monkey CV1 cells up to 30 uM after 24 hrs by luciferase reporter gene assay. In kind it is cell-based.
Conditions: not given
The gist of the method: as §1
For `CC#C[C@@H](CC(=O)O)c1ccc(OCc2ccc3nc(-c4ccc(OCCOC)cc4)nn3c2)cc1`, the outcome was inactive.
The same measure, in the same setting: the entry for `CC#C[C@@H](CC(=O)O)c1ccc(OCc2ccc3nc(-c4ccc(OCCC(C)(C)O)cc4)nn3c2)cc1` is “inactive”.

The target in another series is T4, Peroxisome proliferator-activated receptor gamma (Homo sapiens). Briefly: Displacement of [3H]-agonist from human PPARgamma expressed in baculovirus infecetd Sf9 cells system up to 30 uM after 10 hrs in presence of DR2 by scintillation proximity assay.
Conditions: not given
The essentials: as §1
Consider `CC#C[C@@H](CC(=O)O)c1ccc(OCc2ccc3nc(-c4ccc(OCCOC)cc4)nn3c2)cc1`, for which the result was inactive.
Still for that read-out and setting: the entry for `CC#C[C@@H](CC(=O)O)c1ccc(OCc2ccc3nc(-c4ccc(OCCC(C)(C)O)cc4)nn3c2)cc1` is “inactive”.

The target of the next series is T3, Free fatty acid receptor 1. Briefly: Agonist activity at human GPR40 receptor expressed in HEK293 cells assessed as increase in intracellular calcium flux after 2.5 hrs measured over 3 mins in presence of 0.1% serum albumin by calcium 4 dye-based FLIPR assay. Format: functional, cell-based.
Conditions: not given
In the case of `CC#C[C@@H](CC(=O)O)c1ccc(OCc2ccc3nc(-c4ccc(OCCOC)cc4)nn3c2)cc1`, the outcome was Active.
On the same count and under the same terms, next, `CC#C[C@@H](CC(=O)O)c1ccc(OCc2ccc3nc(-c4ccc(OCCC(C)(C)O)cc4)nn3c2)cc1`: “Active”.

The target in a further series is T3, Free fatty acid receptor 1. Briefly: Agonist activity at human PK-tagged GPR40 expressed in HEK293 cells assessed as EA-tagged beta-arrestin recruitment after 90 mins in presence of 1 % heat inactivated FBS by beta-galactosidase reporter gene assay relative to untreated control. Format: cell-based.
Conditions: not given
In the case of `CC#C[C@@H](CC(=O)O)c1ccc(OCc2ccc3nc(-c4ccc(OCCOC)cc4)nn3c2)cc1`, the %max came to 121%.
Still for that read-out and setting: the figure for `CC#C[C@@H](CC(=O)O)c1ccc(OCc2ccc3nc(-c4ccc(OCCC(C)(C)O)cc4)nn3c2)cc1` is 132%.

The target in the next series is T3, Free fatty acid receptor 1. The series can be described thus: Agonist activity at human GPR40 receptor expressed in HEK293 cells assessed as increase in intracellular calcium flux after 2.5 hrs measured over 3 mins by calcium 4 dye-based FLIPR assay relative to linoleic acid. Format: functional, cell-based. Further details: Activity: concentration or dose not given beside the values.
Conditions: not given
The essentials:
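Human GPR40 calcium flux was read on FLIPR. Percent stimulation is expressed against the response to 100 uM linoleic acid.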
Take `CC#C[C@@H](CC(=O)O)c1ccc(OCc2ccc3nc(-c4ccc(OCCOC)cc4)nn3c2)cc1`: the Activity came out at 74%.
Still for that read-out and setting: the figure for `CC#C[C@@H](CC(=O)O)c1ccc(OCc2ccc3nc(-c4ccc(OCCC(C)(C)O)cc4)nn3c2)cc1` is 89%.

Source of the values: ChEMBL document CHEMBL4024777, “Discovery of LY3104607: A Potent and Selective G Protein-Coupled Receptor 40 (GPR40) Agonist with Optimized Pharmacokinetic Properties to Support Once Daily Oral Treatment in Patients with Type 2 Diabetes Mellitus” (J Med Chem, 2018).
